The test system of one data set is Escherichia coli. The data set can be described thus: Inhibition of protein synthesis in Escherichia coli by cell-free transcription-translation assay. Format: functional. The method, boiled down:
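E. coli cell-free coupled transcription/translation run in microtiter format with a luciferase reporter; luminescence was the read-out for protein synthesis.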

Data set [1] is described as follows: Bioavailability in Sprague-Dawley rat at 20 mg/kg, po. As to conditions: Sprague-Dawley, in vivo. Format: ADME, organism-based.
In a further data set the test system is Streptococcus pneumoniae. Description: Antibacterial activity against levofloxacin-penicillin-resistant Streptococcus pneumoniae SV1 SP3 by microbroth technology. In kind it is functional. The essentials: (§1)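 Drug-resistant panel strains (levofloxacin/oxacillin-resistant S. aureus, levofloxacin/penicillin-resistant S. pneumoniae, vancomycin-resistant E. faecalis and E. faecium). Broth microdilution MIC in µg/mL; value reported as MIC90 across the strains of each resistant group.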
On the technique in general: In broth dilution the organism is exposed to a series of concentrations in liquid medium.

The nature of data set [2]: Cmax in Sprague-Dawley rat at 20 mg/kg, po. Further details: dose 20 mg/kg, route oral. Format: ADME, organism-based. The note with it: in vivo.
Data set [3] concerns the target T1, Amine oxidase [flavin-containing] A (Homo sapiens, UniProt P21397).
T1 sequence (P21397 whole entry): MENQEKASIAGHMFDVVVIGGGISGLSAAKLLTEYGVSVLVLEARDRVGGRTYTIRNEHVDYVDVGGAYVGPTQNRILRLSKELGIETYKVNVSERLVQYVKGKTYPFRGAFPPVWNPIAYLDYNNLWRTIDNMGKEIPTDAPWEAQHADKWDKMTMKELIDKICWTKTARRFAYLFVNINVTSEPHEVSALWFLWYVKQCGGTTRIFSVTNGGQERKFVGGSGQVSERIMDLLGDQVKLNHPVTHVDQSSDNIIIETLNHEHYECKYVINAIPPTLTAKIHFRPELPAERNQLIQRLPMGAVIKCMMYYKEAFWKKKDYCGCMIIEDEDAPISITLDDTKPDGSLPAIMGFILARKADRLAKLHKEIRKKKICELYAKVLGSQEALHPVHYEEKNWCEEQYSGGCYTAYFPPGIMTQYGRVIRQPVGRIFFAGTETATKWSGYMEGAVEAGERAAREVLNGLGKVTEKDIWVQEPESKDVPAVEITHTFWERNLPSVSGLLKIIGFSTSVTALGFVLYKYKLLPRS
Description: Inhibition of human recombinant MAOA.

For another data set, the system named is Enterococcus faecalis. The data set can be described thus: Antibacterial activity against vancomycin-resistant Enterococcus faecalis MGH2 EF1 by microbroth technology. Format: functional. The method, boiled down: as §1
For the next data set, the system named is Haemophilus influenzae. The data set can be described thus: Antibacterial activity against Haemophilus influenzae by micro-broth technology. In kind it is functional. The method, boiled down:
(§2)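 MIC determined by broth microdilution, reported in µg/mL.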

A short description of data set [4]: Volume of distribution at steady state in Sprague-Dawley rat at 10 mg/kg, iv. Format: ADME, organism-based. Further details: dose 10 mg/kg, route intravenous. As to conditions: in vivo, read-out: Vdss.
In the next data set the test system is Moraxella catarrhalis. Description: Antibacterial activity against Moraxella catarrhalis by microbroth technology. In kind it is functional. The method, boiled down: as §2
Data set [5] in a line: AUC in Sprague-Dawley rat at 20 mg/kg, po. Format: ADME, organism-based, Plasma. Further details: dose 20 mg/kg, route oral. As to conditions: Sprague-Dawley, plasma.
The next data set has as its system Enterococcus faecium. The data set can be described thus: Antibacterial activity against vancomycin-resistant Enterococcus faecium by micro-broth technology. In kind it is functional. The method, boiled down:
as §1

A short description of data set [6]: Clearance in Sprague-Dawley rat at 10 mg/kg, iv. In kind it is ADME, organism-based. Further details: dose 10 mg/kg, route intravenous. As to conditions: in vivo.
Data set [7] has as its system Staphylococcus aureus. The data set can be described thus: Antibacterial activity against levofloxacin-oxacillin-resistant Staphylococcus aureus UC76 SA1 by micro-broth technology. Format: functional. The method, boiled down:
as §1

The subject of data set [8] is Staphylococcus aureus. The data set can be described thus: Antibacterial activity against Staphylococcus aureus UC76 in po dosed CD1 mouse systemic infection model assessed as mortality after 7 days. In kind it is functional.
Data set [9] can be described thus: Half life in Sprague-Dawley rat at 20 mg/kg, po. Format: ADME, organism-based. Further details: dose 20 mg/kg, route oral. The note with it: in vivo.

≈ marks a conversion by molar mass, not a printed value. Bounds are passed on as bounds.

The term IC50 denotes the concentration that gives 50% inhibition. By bioavailability is commonly meant the share of a dose that reaches the circulation, judged against a reference dose that is usually intravenous. Lower therefore signals little systemic uptake. The MIC90 is an inhibitory concentration at the 90% level, which refers to growth in some studies and to a panel of isolates in others. Higher therefore signals lower susceptibility. In general, Cmax refers to the maximum level reached in the sampled fluid or tissue. A word on the AUC: it is the area under the concentration-time curve, a measure of exposure. Low values mean less exposure, high ones more exposure. One may read the clearance as the rate of elimination divided by the concentration. The half-life is the time needed for the level to fall by half in the phase considered. Low readings indicate fast loss, high ones slow loss. Take `NC(=O)[C@H]1CN(c2cc(F)c(C3CC[S+]([O-])CC3)c(F)c2)C(=O)O1` (some centres not stated): the figures for the IC50 (in the data set with Escherichia coli; in [3]) were 3.6 µM and 355 µM, respectively. Moreover, the bioavailability in data set [1] was 65%. Moreover, the MIC90 against Streptococcus pneumoniae, against Enterococcus faecalis, against Enterococcus faecium and against Staphylococcus aureus [7] was 2 µg/mL (≈ 5.58 µM) throughout. In addition, the concentration in data set [2] peaked (Cmax) at 4690 ng/mL. The MIC with Haemophilus influenzae and against Moraxella catarrhalis was above 8 µg/mL throughout. For the same compound, the Vd in data set [4] stood at 0.83 L/kg. Further, in data set [5], the AUC turned out to be 15400 ng·h/mL. In data set [6], this compound yielded a clearance of 12.8 mL/min/kg. In the data set on Staphylococcus aureus [8], the PD50 was found to be 1.1 mg/kg. Also, the half-life in data set [9] was 2.24 h.
Turning to `NC(=O)[C@H]1CN(c2cc(F)c(C3CCS(=O)(=O)CC3)c(F)c2)C(=O)O1`, the results for the IC50 (with Escherichia coli; in [3]) were 6.28 µM and 293 µM, respectively. In addition, the MIC in the data set on Streptococcus pneumoniae was 4 µg/mL (≈ 10.7 µM); against Enterococcus faecalis, 4 µg/mL (≈ 10.7 µM); in the data set with Haemophilus influenzae it was above 8 µg/mL; against Moraxella catarrhalis, above 8 µg/mL; in the data set on Enterococcus faecium, 8 µg/mL (≈ 21.4 µM); with Staphylococcus aureus [7] it was 4 µg/mL (≈ 10.7 µM). In addition, the PD50 with Staphylococcus aureus [8] worked out at 15 mg/kg.
Regarding `NC(=O)[C@H]1CN(c2ccc(C3CCOCC3)c(F)c2)C(=O)O1`, the IC50 was found to be 6.1 µM with Escherichia coli and 58 µM in data set [3]. Moreover, the MIC in the data set on Streptococcus pneumoniae is 2 µg/mL (≈ 6.49 µM); with Enterococcus faecalis it was 4 µg/mL (≈ 13 µM); in the data set with Haemophilus influenzae, above 8 µg/mL; in the data set with Moraxella catarrhalis it was above 8 µg/mL; in the data set on Enterococcus faecium, 8 µg/mL (≈ 25.9 µM); against Staphylococcus aureus [7], 4 µg/mL (≈ 13 µM).

The values above are taken from ChEMBL document CHEMBL1138317, “Antibacterial oxazolidinones possessing a novel C-5 side chain. (5R)-trans-3-[3-Fluoro-4- (1-oxotetrahydrothiopyran-4-yl)phenyl]-2- oxooxazolidine-5-carboxylic acid amide (PF-00422602), a new lead compound” (J Med Chem, 2007).
